Bioassay records deposited in PubChem by The Scripps Research Institute Molecular Screening Center.
OX1R antag-1 = antagonists of human orexin 1 receptor (OX1R). inhibition, % at 6.6 µM. 1.8% of 330,000 active. Orexin/Hypocretin receptor type 1 (Homo sapiens), O43613. OX1R-expressing cells, FRET antagonist read-out; in the data active = inhibition mostly above about 38%, no sharp cut-off; inactive = mostly below about 40%
Target sequence (O43613 whole entry, looked up): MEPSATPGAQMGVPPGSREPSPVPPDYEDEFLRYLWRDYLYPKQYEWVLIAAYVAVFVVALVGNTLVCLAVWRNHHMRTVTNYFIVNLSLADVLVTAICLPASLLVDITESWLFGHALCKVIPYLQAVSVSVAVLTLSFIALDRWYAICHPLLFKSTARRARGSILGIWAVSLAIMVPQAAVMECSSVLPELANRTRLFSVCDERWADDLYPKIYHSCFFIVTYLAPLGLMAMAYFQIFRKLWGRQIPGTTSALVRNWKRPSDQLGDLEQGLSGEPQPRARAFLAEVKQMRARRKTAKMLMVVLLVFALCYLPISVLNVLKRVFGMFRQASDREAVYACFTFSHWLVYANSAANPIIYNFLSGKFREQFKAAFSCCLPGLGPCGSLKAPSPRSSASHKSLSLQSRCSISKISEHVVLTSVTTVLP
GalR3 antag = GalR3 antagonists in HEK293 cells, primary screen, cell-based, fluorescence readout; AID 651719, 2012; inhibition, % at 3 µM; Galanin receptor type 3 (Homo sapiens), O60755; 0.44% of 360,000 active; HEK293 GalR3-CNG cAMP membrane potential fluorescence; galR3 body fused to GalR1 C-terminus;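 active = inhibition above the screen-wide average plus 3 SD, cut at about 13% in these data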;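 note: forskolin and galanin both at EC90 stimulate the cells; cAMP rise reported by CNG channel membrane potential dye signal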
CHO parental Ca = ATP-evoked calcium signal inhibitors, parental CHO, primary screen, counter-screen for OX1R antagonist project, cell-based, fluorescence, Fluo-8 calcium dye | parental CHO-K1, ATP-induced calcium, Fluo-8 fluorescence | inhibition, % at 5.6 µM | 0.63% of 330,000 active;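 active = inhibition above that plate's mean sample inhibition plus 3 SD, cut at about 26% in these data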
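Material – parental CHO cells · Reagent – ATP stimulus · Compound – single nominal dose of 5.6 µM per compound · Detection – Fluo-8 fluorescence · Read-out basis – percent inhibition of calcium signal · Controls – ATP-challenged DMSO wells low, unchallenged DMSO wells high · Repeats – no replicates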
OX1R antag-2 = OX1R (HCRTR1) antagonists, primary screen, fluorescence, CHO/OX1R cells, Fluo-8 calcium, orexin A. 0.43% of 330,000 active. inhibition, % at 5 µM. Fluo-8 calcium fluorescence. Orexin/Hypocretin receptor type 1 (Homo sapiens), O43613;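 active = inhibition above its plate's threshold, mean inhibition of all tested compounds on the plate plus 3 SD, cut at about 37% in these data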
GPR7 antagonist = GPR7 receptor antagonists, primary screen, cell-based, fluorescence, single concentration. GPR7-expressing cells, fluorescence antagonist assay. 1.1% of 290,000 active. inhibition, % at 4.4 µM. Neuropeptides B/W receptor type 1 (Homo sapiens), P48145; in the data active = inhibition above about 16%, passing the limit was not always enough;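 note: cells stimulated with the agonist NPW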
OX1R HTRF confirm = OX1R (HCRTR1) antagonists, confirmation, cell-based, HTRF. shares compounds with OX1R antag-1. inhibition, % at 6.6 µM. 49% of 1,800 active. OX1R-expressing cells, HTRF antagonist assay; in the data active = inhibition above about 55%;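 note: CHO cells expressing OX1R stimulated with orexin A at about EC80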
CHO-K1 HTRF = signal inhibition in parental CHO-K1 cells, counter-screen for OX1R antagonist project, cell-based, HTRF | shares compounds with OX1R antag-1 | HTRF counterscreen | inhibition, % at 6.6 µM | 48% of 1,800 active | AID 493232, 2011; in the data active = inhibition above about 17%
GalR3 antag conf = GalR3 antagonist hit confirmation, cell-based, fluorescence, triplicate | HEK293 GalR3 CNG cAMP biosensor, membrane potential fluorescence; galR3 fused to GalR1 carboxy tail; challenged with forskolin and galanin at EC90 | AID 652245, 2013 | 59% of 1,600 active | inhibition, % at 3 µM | shares compounds with GalR3 antag;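 active = inhibition above the primary screen's cutoff, the mean inhibition of all screened compounds plus 3 SD, cut at about 13% in these data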
CNG parental = nonspecific cAMP agonists in parental HEK-CNG cells, counter-screen for GalR3 antagonist project, cell-based, fluorescence, high throughput. activation, % at 3 µM. shares compounds with GalR3 antag. HEK293-CNG parental cells, cAMP membrane potential fluorescence; normalised: DMSO wells 0%, forskolin wells 100%. 10% of 1,600 active. AID 652268, 2013; in the data active = activation above about 1.3%
Numbers stand for hits; - = inactive; . = not tested or not shown; + = active, no number. Only some compounds are listed: those with a hit (about 3.1% of all), similar ones and a draw of the others.

SMILES	OX1R antag-1	GalR3 antag	CHO parental Ca	OX1R antag-2	GPR7 antagonist	GalR3 antag conf	CNG parental	others
CC(=O)[C@H]1[C@H]([C@H](O)[C@H](O)CO)O[C@](O)(C(=O)O)C[C@@H]1O	-	-	-	-	.	.	.
O=C(CCCN1C(=O)C2CCCCN2C1=O)N1CCN(c2ccc([N+](=O)[O-])cc2)CC1 (centres undefined)	79.0	-	-	-	-	.	.	OX1R HTRF confirm=-;CHO-K1 HTRF=24.8
CCCCC[n+]1ccn(C2=C([O-])c3ccccc3C(=O)/C2=N\S(=O)(=O)c2ccc(Br)cc2)c1	-	-	-	-	-	.	.
CC(C)(C)c1ccc(NC(=O)COC(=O)c2ccc([N+](=O)[O-])s2)cc1	-	-	-	-	-	.	.
CC(C)NC(=O)NC(=O)COC(=O)Cc1c(F)cccc1Cl	-	25	-	-	-	14	-
CC1(C)CC(=O)C(CC(=O)Nc2cc(C(F)(F)F)ccc2Cl)C(=O)C1	-	-	-	-	-	.	.
C=CCOc1ccccc1CNCCc1ccc(S(N)(=O)=O)cc1	-	-	-	-	-	.	.
Cc1cccc(C)c1OCCOC(=O)c1n[nH]c2ccccc12	-	-	-	-	-	.	.
C=C1CC(COc2ccc3c(C)c(Cl)c(=O)oc3c2)(c2ccccc2)OC1=O (centres undefined)	.	37	.	.	.	18	2.9
Cc1nc([N+](=O)[O-])c(C(=O)OCc2cccc(Br)c2)n1C	-	-	-	-	-	.	.
CCOC(=O)c1nn(-c2ccccc2)c(C#N)c1N	-	-	-	-	-	.	.
Cc1cc(F)ccc1N1CCC(N2CCN(C(C)C)C(CCO)C2)CC1 (centres undefined)	-	18	-	-	-	-	-
Cc1nnc(N/N=C/c2ccc([N+](=O)[O-])cc2)n1N	127	15	-	-	-	-	-	OX1R HTRF confirm=-;CHO-K1 HTRF=76
Cc1ccc(-c2nc(NCc3ccco3)c3ccccc3n2)cc1	-	-	-	-	-	.	.
COc1cccc(C(=O)/C=C/c2ccc(OCC#N)c(OC)c2)c1	-	20	-	-	-	-	-
O=C(NCCNC1CCC(c2ccccc2)CC1)c1ccc(F)cc1 (centres undefined)	-	-	-	-	-	.	.
Cc1ccc(C2C3=C(CC(C)(C)CC3=O)NC3=C2C(=O)c2ccccc23)cc1 (centres undefined)	-	22	-	-	-	19	-
O=C(N/N=C/c1ccc(O)c(O)c1)N/N=C/c1ccc(O)c(O)c1	.	13	.	.	-	-	-
Clc1ccc(/C=C/c2ncc[nH]2)c(Cl)c1	-	-	-	-	-	.	.
O=c1cc(CCl)nc2sc3ccccc3n12	-	-	-	-	-	.	.
CCn1c(N2CCN(C(=O)c3ccco3)CC2)nc2ccccc21	-	-	-	-	-	.	.
CCCCOc1ccc(C(=O)Nc2ccc(CN3CCOCC3)cc2)cc1	.	-	.	.	-	.	.
O=C(Nc1nc(-c2ccc(Cl)cc2Cl)cs1)c1ccc(OCC2CCCO2)cc1 (centres undefined)	-	92	-	-	-	109	-
O=C(NCCCn1ccnc1)c1cc([N+](=O)[O-])cc([N+](=O)[O-])c1	104.7	-	-	-	-	.	.	OX1R HTRF confirm=58.0;CHO-K1 HTRF=87.2
Cc1ccc(/C=C/C(=O)Nc2ccccc2C(N)=O)cc1	-	.	-	-	-	-	-
SMILES	OX1R antag-1	GalR3 antag	CHO parental Ca	OX1R antag-2	GPR7 antagonist	GalR3 antag conf	CNG parental	others
Cn1cccc1/C=C(\C#N)c1ccccc1	-	-	-	-	-	.	.
COc1ccc(C(C#N)=Cc2cc(OC)c(OC)c(OC)c2)cc1	.	-	.	.	.	.	.
Cc1c([N+](=O)[O-])cnc(Sc2ccccc2)c1[N+](=O)[O-]	-	-	-	-	.	.	.
COc1ccc(CCNC(=O)CN(c2cc(OC)ccc2OC)S(=O)(=O)c2ccccc2)cc1	-	-	-	-	-	.	.
CCc1nnc(N/N=C/c2ccccc2Cl)n1N	95.5	-	-	-	-	.	.	OX1R HTRF confirm=-;CHO-K1 HTRF=-
CCN=C1S/C(=C\c2cc(OCC)c(O)cc2Br)C(=O)N1CC	-	16	-	-	-	21	-
Cc1ncc(COCc2ccccc2)c(CO)c1OCc1ccccc1	.	-	.	.	.	.	.
CCCCN(C)CCCNC(=O)CN1C(=O)COc2ccc(S(=O)(=O)N3CCOCC3)cc21	-	-	-	-	-	.	.
O=C(Nc1ccc(S(=O)(=O)N2CCCC2)cc1)c1ccc(CN2CCOCC2)cc1	-	107	-	-	-	64	-
CCCC(=O)OCCNc1cc(Sc2nccn2C)c2nonc2c1[N+](=O)[O-]	91	40	-	-	-	24	-	OX1R HTRF confirm=72;CHO-K1 HTRF=60
COc1ccc(CCNC(=O)c2cccnc2Cl)cc1OC	-	-	-	-	.	.	.
COc1ccc(C2=NN(C(=O)c3cccs3)C(O)(C(F)(F)F)C2)cc1 (centres undefined)	-	88	-	-	-	94	-
CCN=C1NC(c2ccc(C(F)(F)F)cc2)C(C(=O)OC)=C(C)N1Cc1cccc(C(F)(F)F)c1 (centres undefined)	.	-	.	.	.	.	.
COc1cccc(S(=O)(=O)NCc2ccc(C(=O)Nc3ccc(Cl)c(Cl)c3)cc2)c1	-	17	42	-	-	55	-
C=CCn1c(CSCc2ccc(Cl)cc2Cl)nnc1SCC(=O)Nc1ccc(C(=O)O)cc1	-	-	-	-	-	.	.
Cc1nnc(SCc2nc3scc(-c4ccccc4)c3c(=O)[nH]2)s1	-	14	-	-	-	-	-
O=C(O)CNc1ncccc1[N+](=O)[O-]	+	17	-	-	-	-	-	OX1R HTRF confirm=-;CHO-K1 HTRF=46
COc1ccc(CC(=O)Nc2cccc(S(=O)(=O)N3CCCCCC3)c2)cc1OC	-	104	49	-	-	99	-
Cc1cc(CNC(=O)c2cccc([N+](=O)[O-])c2C)c2ccccc2n1	-	33	-	-	-	53	-
OCCOCCNc1ncnc2c1cnn2-c1ccc(Cl)cc1	-	-	-	-	-	.	.
